Reference: ChEMBL document CHEMBL4251758, “Small Molecule Inhibition of MicroRNA miR-21 Rescues Chemosensitivity of Renal-Cell Carcinoma to Topotecan” (J Med Chem, 2018)
pIC50: −log10 of the molar value. Calls of active or inactive are those of the source. No cut-off for these calls is given here.

Key:
[1] = Stabilization of pre-miR-21 RNA (unknown origin) assessed as increase in melting temperature at 10 uM by UV-spectrophotometric analysis
Method in brief: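 Melting-curve analysis of precursor miR-21 RNA run with test compound, with DMSO as the reference condition and tobramycin (10 μM) as a positive control for RNA binding and stabilisation. Read-out is the shift in melting temperature of pre-miR-21 relative to the DMSO sample.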

[2] = tested on: A498; assay: Inhibition of colony formation of human A498 cells up to 10 uM after 2 weeks by crystal violet staining-based microscopic analysis; format: functional, cell-based
Method in brief: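 A498 cells, 10,000 per well, seeded in 0.45% low-melt agarose in DMEM over a 0.7% agarose base layer, containing increasing compound concentrations or DMSO (0.1% final), in triplicate. For combinations, the inhibitor was held at 10 μM. After 2 weeks, colonies were stained with 0.1% crystal violet and imaged by z-stack microscopy. Colony counts were normalized to DMSO; IC50 from sigmoidal fit.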

[3] = Inhibition of miR-221 RNA (unknown origin) transfected in human PC3 cells at 10 uM after 48 hrs by Bright-Glo luciferase reporter gene assay; format: cell-based
[4] = target: microRNA 21; assay: Inhibition of miR-21 RNA in human A498 cells assessed as potentiation of topotecan-induced cytotoxicity by measuring topotecan IC50 at 10 uM after 72 hrs by XTT assay (reference value: 1 uM); format: cell-based
Method in brief: (§1)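 The chemotherapeutic agent (topotecan) was titrated while the miR-21 inhibitor was held at a fixed concentration, 0.1% DMSO final, in triplicate. Cells were seeded at 500 per well and treated after overnight attachment. After 72 h, XTT was read at 450 nm (630 nm background) at start and after 4 h. Signal normalized to DMSO; IC50 from variable-slope sigmoidal fit.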

[5] = tested on: microRNA 21; assay: Inhibition of promoter activity of miR-21 RNA (unknown origin) transfected in human HeLa cells at 10 uM after 48 hrs by Bright-Glo luciferase reporter gene assay; format: cell-based
Method in brief: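 HeLa cells, 10,000 per well, treated after overnight attachment with 10 μM compound or DMSO (0.1% final) in triplicate for 48 h. Cells were then transfected for 3 h with 100 ng pGL4-miR21P (miR-21 promoter driving firefly luciferase) or empty pGL4.10. Medium was replaced with compound-containing medium for a further 24 h, followed by Bright-Glo luminescence read.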

[6] = tested on: HeLa; assay: Inhibition of miR-182 RNA (unknown origin) transfected in human HeLa cells at 10 uM after 48 hrs by Bright-Glo luciferase reporter gene assay; format: cell-based
[7] = tested on: microRNA 21; assay: Inhibition of miR-21 RNA in human A498 cells assessed as potentiation of topotecan-induced cytotoxicity after 72 hrs by XTT assay; format: cell-based; method in brief: as §1
[8] = tested on: A498; assay: Induction of apoptosis in human A498 cells assessed as increase in caspase-3/7 activity at 10 uM after 24 hrs by Caspase-Glo 3/7 assay relative to control; format: functional
Method in brief: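 A498 cells, 10,000 per well, treated after overnight attachment for 24 h with DMSO (0.1%), 400 nM topotecan, 10 μM inhibitor, or topotecan plus inhibitor at those levels. Caspase-3/7 activity read by Caspase-Glo 3/7 luminescence and normalized to DMSO. At least three independent experiments; unpaired t test.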

[9] = tested on: A498; assay: Decrease in mature miR-21 expression levels in human A498 cells at 10 uM after 48 hrs by qRT-PCR analysis; format: functional, cell-based
[10] = tested on: U-87 MG; assay: Cytotoxicity against human U87 cells after 72 hrs by XTT assay; format: functional, cell-based, U-87MG ATCC
Method in brief: (§2)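 Cells seeded at 500 per well, incubated overnight, then exposed to increasing compound concentrations (0.1% DMSO final, DMSO control) in triplicate for 72 h. Activated XTT added; absorbance read at 450 nm with 630 nm background at start and after 4 h at 37 °C, 5% CO2. Change normalized to DMSO as % viability; IC50 from variable-slope sigmoidal fit; three independent measurements.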

[11] = tested on: MIA PaCa-2; assay: Cytotoxicity against human MIAPaCa2 cells after 72 hrs by XTT assay; format: functional, cell-based; settings: MIA PaCa-2, 72 h; method in brief: as §2

**Q.** Which Activity [1] does the source give for C#CCOc1ccc(-c2noc(-c3nnn(-c4cccc(/C(C)=N/O)c4)c3N)n2)cc1 here?
**A.** inactive

**Q.** What about the inhibition [2] of the same compound?
**A.** inactive

**Q.** And the inhibition [3]?
**A.** inactive

**Q.** And the pIC50 [4]?
**A.** 7.05

**Q.** And the inhibition [5]?
**A.** inactive

**Q.** What about the inhibition [6] of the same compound?
**A.** inactive

**Q.** What about the inhibition [7] of the same compound?
**A.** Dose-dependent effect

**Q.** What about the Activity [8] of the same compound?
**A.** 20%

**Q.** And the Activity [9]?
**A.** inactive

**Q.** And the pIC50 [10]?
**A.** 5.48

**Q.** What about the pIC50 [11] of the same compound?
**A.** 5.17
